Marks after values point to notes of the source that are not given here.

In one test the target is DRB1*15:01 (Homo sapiens, UniProt P01903+P01911). Description: REVEAL MHC-peptide binding assay. The note with it: HLA DRB1*15:01; percentage of signal of positive control peptide. Summed up:
(§1)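 Overlapping 15-mer peptides (3-residue offset) spanning brown shrimp tropomyosin (Q3Y8M6) were tested in the REVEAL assay. It detects peptide-stabilised, natively folded MHC class II complexes via a labeled antibody. Scores at 0 and 24 h are expressed as % of signal from an allele-specific known T-cell epitope positive control. An intermediate-affinity control peptide verified assay performance. A score of ≥10% counted as a good binder.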

A further test deals with DRB1*11:01 (Homo sapiens, UniProt P01903+P01911, A100R/A169T/A87E/I96F/K41T/L162R/M171V/P40S/Q125H/Q178H/Q39Y/Q99D/R42S/S66Y/T262R/V115G/W38E). Description: REVEAL MHC-peptide binding assay. The note with it: HLA DRB1*11:01; percentage of signal of positive control peptide. Summed up: as §1
For a further test, the target named is DQA1*03:01; DQB1*03:02 (Homo sapiens, UniProt P01909+P01920, A209T/A45G/C70Q/D89A/DUP78-78/E183D/E77G/F237L/G63E/H199R/I129T/K197E/L178F/L74F/L98V/Q57E/Q76R/S185I/S97I/T217I/T49S/V73L/Y58L). As to the kind of experiment: REVEAL MHC-peptide binding assay. The note with it: HLA DQB1*03:02; percentage of signal of positive control peptide. Summed up:
as §1

The target of a further test is DRB1*13:01 (Homo sapiens, UniProt P01903+P01911, A100E/A169T/K41T/L162R/M171V/P40S/Q125H/Q178H/Q39Y/Q99D/R42S/S66N/T262R/W38E/Y61H). Description: REVEAL MHC-peptide binding assay. The note with it: HLA DRB1*13:01; percentage of signal of positive control peptide. Summed up:
as §1

In a further test the target is DQA1*01:01; DQB1*05:01 (Homo sapiens, UniProt P01909+P01920, A157S/A45G/A70V/C70R/D89V/E106S/E118A/E183D/E77G/F83G/G63E/H151Q/H199R/H252R/H253Q/I129T/I235V/I88M/INS77G/K197Q/L107V/L117V/L119Y/L178F/L71W/L74F/L85Q/L91A/L98M/M46L/N214S/P87R/Q116E/Q256R/Q57E/Q76K/R102G/R240Q/R75S/R78G/S102Y/S185I/S41F/S97I/T103A/T109R/T121G/T122I/T172A/T86R/V148I/V68A/V73E/Y34C/Y58G/Y62H). As to the kind of experiment: REVEAL MHC-peptide binding assay. The note with it: HLA DQB1*05:01; percentage of signal of positive control peptide. Summed up: as §1

The next test concerns the target DRB1*04:01 (Homo sapiens, UniProt P01903+P01911, A100K/A169T/F76Y/I96L/K127E/L162R/M171V/N62H/P40V/Q125Y/R42H/S133A/S149N/S66Y/V115G/V209L/W38E). Description: REVEAL MHC-peptide binding assay. The note with it: HLA DRB1*04:01; percentage of signal of positive control peptide. Summed up: as §1
The next test deals with DRB1*03:01 (Homo sapiens, UniProt P01903+P01911, A100K/A102G/A103R/A169T/F55Y/I96L/K41T/L162R/M171V/P40S/Q125H/Q178H/Q39Y/R42S/S66N/T106N/T262R/W38E/Y61H). Description: REVEAL MHC-peptide binding assay. The note with it: HLA DRB1*03:01; percentage of signal of positive control peptide. Summed up:
as §1

The next test deals with DQA1*05:01; DQB1*02:01 (Homo sapiens, UniProt P01909+P01920, A45G/A70V/D89A/E106A/E77G/E98D/H199R/L107V/N214S/P84L/P87L/T103K/T109R/T172A/T60S/V78E/V99I/Y58L/Y62S/Y69I/Y79F). Description: REVEAL MHC-peptide binding assay. The note with it: HLA DQB1*02:01; percentage of signal of positive control peptide. Summed up: as §1
The next test has as its target DRB1*07:01 (Homo sapiens, UniProt P01903+P01911, A100R/A102G/A103Q/D57E/D86V/E43K/F76Y/K127E/L162R/M171V/P40G/Q125H/Q99D/R33Q/R42Y/R54Q/S133A/S66F/T210M/V115G/Y107V/Y59L/Y89S). As to the kind of experiment: REVEAL MHC-peptide binding assay. The note with it: HLA DRB1*07:01; percentage of signal of positive control peptide. Summed up: as §1
A further test deals with MHC class II alleles. Description: REVEAL MHC-peptide binding assay. Further details: species or system human. The note with it: % of the positive control; allele not given. Summed up:
as §1

The target of another test is DRB1*09:01 (Homo sapiens, UniProt P01903+P01911, A100R/A103E/D57H/D86V/F55Y/F60I/F76Y/I96F/K127E/L162R/M171V/P40D/Q125H/Q99R/R33Q/R42F/S133A/S66N/T210M/V115G/W38K/Y107V/Y59G/Y89S). As to the kind of experiment: REVEAL MHC-peptide binding assay. The note with it: HLA DRB1*09:01; percentage of signal of positive control peptide. Summed up:
as §1

A further test addresses DRB1*10:01 (Homo sapiens, UniProt P01903+P01911, A100R/A169T/D57E/F55L/F60V/F69Y/F76Y/I96L/L162R/M171V/P40V/Q260P/Q39E/Q99R/R195Q/R42F/S149N/S66Y/T210M/V115G/V67A/W38E/Y59R/Y61H). Description: REVEAL MHC-peptide binding assay. The note with it: HLA DRB1*10:01; percentage of signal of positive control peptide. Summed up: as §1
Test [1] has as its system Peripheral blood mononuclear cells (PBMC). Description: Tritiated thymidine proliferation assay. Format: cell-based, human.
Another test has as its system CD4 T cells. Description: CFSE CD4 T cell proliferation assay. The class given is cell-based, human.

Consider “1: tropomyosin-derived 15-mer MDAIKKKMQAMKLEK [Peptide 1]”, for which the values for the Binding score with DRB1*15:01, with DRB1*11:01 and with DQA1*03:01; DQB1*03:02 were 14.02%, 18.74% and 35.20%, respectively.
Regarding “2: tropomyosin-derived 15-mer IKKKMQAMKLEKDNA [Peptide 2]”, the Binding score with DRB1*13:01 worked out at 26.06%; in the test with DQA1*01:01; DQB1*05:01, 13.94%.
In turn, “3: tropomyosin-derived 15-mer KMQAMKLEKDNAMDR [Peptide 3]” had a Binding score with DRB1*04:01 of 23.52%.
In the test with DRB1*03:01, “4: tropomyosin-derived 15-mer AMKLEKDNAMDRADT [Peptide 4]” showed a Binding score of 74.69%.
In the case of “5: tropomyosin-derived 15-mer LEKDNAMDRADTLEQ [Peptide 5]”, in the test with DRB1*03:01, the Binding score was 66.31%.
In the case of “7: tropomyosin-derived 15-mer MDRADTLEQQNKEAN [Peptide 7]”, the Binding score with DRB1*04:01 was found to be 22.16%.
For “8: tropomyosin-derived 15-mer ADTLEQQNKEANNRA [Peptide 8]”, the Binding score with DQA1*05:01; DQB1*02:01 came out at 20.74%.
In the test with DQA1*05:01; DQB1*02:01, “10: tropomyosin-derived 15-mer QNKEANNRAEKSEEE [Peptide 10]” came in with a Binding score of 25.17%.
For the substance “13: tropomyosin-derived 15-mer EKSEEEVHNLQKRMQ [Peptide 13]”, the Binding score with DRB1*07:01 is recorded as 26.79%.
Consider “15: tropomyosin-derived 15-mer VHNLQKRMQQLENDL [Peptide 15]”, for which the Binding score with DRB1*11:01 came to 11.01%.
For the substance “18: tropomyosin-derived 15-mer QLENDLDQVQESLLK [Peptide 18]”, in the test with DRB1*04:01, the Binding score is given as 9.10 ^a %. The “Binding score (relative binding affinity)” value in the test on MHC class II alleles was at most 10%.
“21: tropomyosin-derived 15-mer QESLLKANIQLVEKD [Peptide 21]”: the Binding score with DRB1*09:01 is reported as 8.32 ^a %.
Turning to “24: tropomyosin-derived 15-mer QLVEKDKALSNAEGE [Peptide 24]”, the Binding score with DRB1*03:01 stood at 45.59%; with DRB1*04:01, 20.62%.
In the case of “29: tropomyosin-derived 15-mer VAALNRRIQLLEEDL [Peptide 29]”, the figures for the Binding score with DRB1*11:01 and with DRB1*13:01 were 22.35% and 19.31%, respectively.
“34: tropomyosin-derived 15-mer ERSEERLNTATTKLA [Peptide 34]” had a Binding score with DQA1*01:01; DQB1*05:01 of 22.67%.
“36: tropomyosin-derived 15-mer LNTATTKLAEASQAA [Peptide 36]”: the Binding score with DRB1*04:01 was 43.87%.
On to “43: tropomyosin-derived 15-mer RKVLENRSLSDEERM [Peptide 43]”, for which the “Binding score (relative binding affinity)” value with MHC class II alleles is recorded as at most 10%. The Binding score in the test with DQA1*01:01; DQB1*05:01 was 7.11 ^a %.
“49: tropomyosin-derived 15-mer ENQLKEARFLAEEAD [Peptide 49]” gave a Binding score in the test with DQA1*01:01; DQB1*05:01 of 19.65%.
On to “51: tropomyosin-derived 15-mer ARFLAEEADRKYDEV [Peptide 51]”, for which the Binding score with DRB1*03:01 stood at 15.03%; in the test with DRB1*04:01, 11.06%.
In the test with DRB1*11:01, “53: tropomyosin-derived 15-mer EADRKYDEVARKLAM [Peptide 53]” came in with a Binding score of 13.67%.
Consider “54: tropomyosin-derived 15-mer RKYDEVARKLAMVEA [Peptide 54]”, for which, in the test with DQA1*03:01; DQB1*03:02, the Binding score is reported as 7.98 ^a %.
Take “57: tropomyosin-derived 15-mer LAMVEADLERAEERA [Peptide 57]”: in the test with DRB1*03:01, the Binding score is on record as 19.46%.
As to “58: tropomyosin-derived 15-mer VEADLERAEERAETG [Peptide 58]”, the Binding score with DRB1*10:01 is recorded as 39.12%.
“63: tropomyosin-derived 15-mer ESKIVELEEELRVVG [Peptide 63]” came in with a Binding score with DRB1*03:01 of 29.06%.
Take “66: tropomyosin-derived 15-mer ELRVVGNNLKSLEVS [Peptide 66]”: the Binding score with DQA1*05:01; DQB1*02:01 is given as 24.15%; in the test with DRB1*04:01, 25.05%.
As to “74: tropomyosin-derived 15-mer AYKEQIKTLTNKLKA [Peptide 74]”, the Binding score with DRB1*07:01 was found to be 74.20%; with DRB1*04:01 it was 41.94%; with DRB1*11:01, 10.94%; with DQA1*03:01; DQB1*03:02, 19.28%; with DQA1*01:01; DQB1*05:01, 14.73%.
Turning to “76: tropomyosin-derived 15-mer KTLTNKLKAAEARAE [Peptide 76]”, the figures for the Binding score with DRB1*09:01 and in the test with DRB1*10:01 were 89.92% and 37.57%, respectively.
For the substance “80: tropomyosin-derived 15-mer RAEFAERSVQKLQKE [Peptide 80]”, the “Binding score (relative binding affinity)” value in the test on MHC class II alleles is at most 10%. The Binding score with DQA1*01:01; DQB1*05:01 is on record as 9.26 ^a %.
As for Tetanus Toxoid, the “Proliferative T cell response by tritiated-thymidine incorporation” value in [1] is given as “much higher proliferative responses”. In the test with CD4 T cells, the “CD4 T cell proliferation (CFSE)” value was “much greater level of CD4 T cell proliferation”.
